ChEMBL document CHEMBL1135138, “2-Aminothiazoles: a new class of agonist allosteric enhancers of A(1) adenosine receptors” (Bioorg Med Chem Lett, 2002)
The source made the active and inactive calls. No cut-off for these calls is given here.

How the values were obtained:
[1] = target: T1, Adenosine receptor A1 (Homo sapiens) (UniProt P30542); experiment: AE activity is the ratio of specific binding at the end of dissociation to specific binding at the end of 120 min of equilibration at 50 uM concentration to Adenosine A1 receptor; not significantly active
T1 sequence (whole entry): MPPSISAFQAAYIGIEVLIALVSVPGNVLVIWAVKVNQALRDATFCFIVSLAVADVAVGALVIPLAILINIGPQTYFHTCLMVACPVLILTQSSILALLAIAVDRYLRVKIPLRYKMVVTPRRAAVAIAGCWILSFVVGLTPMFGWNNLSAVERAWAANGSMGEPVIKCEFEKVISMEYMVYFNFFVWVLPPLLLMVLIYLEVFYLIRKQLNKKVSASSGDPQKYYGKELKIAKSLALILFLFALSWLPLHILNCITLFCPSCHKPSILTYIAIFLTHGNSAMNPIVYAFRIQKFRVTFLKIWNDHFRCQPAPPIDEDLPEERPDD
Summary of the method: (§1)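 Test agent from DMSO stock was added for 5 min. Dissociation was started with 8-CPT plus GTPγS and stopped after 10 min by glass-fibre filtration. Nonspecific binding (8-CPT/GTPγS, no agent) was subtracted. % = specific binding after dissociation ÷ after equilibration. Means of 2–3 experiments ±SEM.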

[2] = target: T2, Adenosine receptor A3 (Homo sapiens) (UniProt P0DMS8); experiment: Percent allosteric enhancer (AE) activity from ratio of specific binding to Adenosine A3 receptor at end of dissociation to that of 120 min of equilibration
T2 sequence (whole entry): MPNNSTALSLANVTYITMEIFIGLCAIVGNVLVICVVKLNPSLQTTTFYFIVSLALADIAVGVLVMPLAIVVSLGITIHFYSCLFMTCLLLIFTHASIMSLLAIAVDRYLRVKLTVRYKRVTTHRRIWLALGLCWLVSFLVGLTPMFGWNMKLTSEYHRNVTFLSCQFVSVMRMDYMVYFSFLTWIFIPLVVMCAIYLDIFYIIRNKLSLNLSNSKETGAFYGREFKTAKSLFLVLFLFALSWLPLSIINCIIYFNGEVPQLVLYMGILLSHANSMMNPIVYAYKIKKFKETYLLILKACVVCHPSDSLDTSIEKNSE

[3] = target: Adenosine receptor A2a (Homo sapiens) (UniProt P29274); experiment: Percent allosteric enhancer (AE) activity from ratio of specific binding to Adenosine A2A receptor at end of dissociation to that of 120 min of equilibration
[4] = target: T1, Adenosine receptor A1 (Homo sapiens); experiment: AE activity is the ratio of specific binding at the end of dissociation to specific binding at the end of 120 min of equilibration at 50 uM concentration to Adenosine A1 receptor; summary of the method: as §1
[5] = target: T1, Adenosine receptor A1 (Homo sapiens); experiment: AE activity is the ratio of specific binding at the end of dissociation to specific binding at the end of 120 min of equilibration at 5 uM concentration to Adenosine A1 receptor; summary of the method: as §1
[6] = target: T3, Adenosine receptor A1 (Homo sapiens, UniProt P30542); experiment: Effective concentration against Adenosine A1 receptor
T3 sequence (P30542 whole entry): T1 sequence (whole entry)

[7] = target: T1, Adenosine receptor A1 (Homo sapiens); experiment: AE activity is the ratio of specific binding at the end of dissociation to specific binding at the end of 120 min of equilibration at 5 uM concentration to Adenosine A1 receptor; not significantly active; summary of the method: as §1

Chain of Adenosine receptor A2a (Homo sapiens) (P29274 whole entry): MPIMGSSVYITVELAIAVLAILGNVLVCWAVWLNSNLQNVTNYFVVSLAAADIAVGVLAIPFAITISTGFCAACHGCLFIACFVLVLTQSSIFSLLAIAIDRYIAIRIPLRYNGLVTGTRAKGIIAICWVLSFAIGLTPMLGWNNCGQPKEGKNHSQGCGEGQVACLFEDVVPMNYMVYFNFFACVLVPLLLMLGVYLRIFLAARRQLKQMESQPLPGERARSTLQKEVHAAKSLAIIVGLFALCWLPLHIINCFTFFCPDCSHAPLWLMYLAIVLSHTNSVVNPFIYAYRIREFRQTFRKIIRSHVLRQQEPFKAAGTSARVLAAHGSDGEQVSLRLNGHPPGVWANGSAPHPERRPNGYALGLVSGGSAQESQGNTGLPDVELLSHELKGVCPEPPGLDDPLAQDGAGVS

Nc1nc2c(s1)Cc1cc(Br)ccc1-2
AE activity [1]: inactive

COc1cc2c(cc1OC)-c1nc(N)sc1C2
AE activity [2]: 29% | AE activity [3]: 36% | AE activity [4]: 78%

Nc1nc2c(s1)Cc1c(OC(=O)C3CCCCC3)cccc1-2
AE activity [1]: inactive

CC(=O)Oc1ccc2c(c1)CCc1sc(N)nc1-2
AE activity [2]: 30% | AE activity [3]: 24% | AE activity [4]: 95%

CCCCCCCCOc1ccc2c(c1)CCc1sc(N)nc1-2
AE activity [5]: 45%

COc1cc2c(c(OC)c1OC)-c1nc(N)sc1C2
AE activity [4]: 24%

COc1ccc2c(c1)Cc1sc(N)nc1-2
EC50 [6]: 50 µM | AE activity [4]: 66%

Cc1cccc2c1Cc1sc(N)nc1-2
AE activity [4]: 81%

Nc1nc2c(s1)CCc1ccccc1-2
EC50 [6]: 17 µM | AE activity [4]: 80%

Nc1nc2c(s1)-c1ccccc1CC2
AE activity [1]: inactive

Cc1ccc2c(c1)-c1nc(N)sc1C2
EC50 [6]: 4.2 µM | AE activity [4]: 72%

COc1ccc2c(c1)CCc1sc(N)nc1-2
AE activity [2]: 8% | AE activity [3]: 18% | AE activity [4]: 78%

Nc1nc2c(s1)Cc1c(OC(=O)C3CCCC3)cccc1-2
EC50 [6]: 4.5 µM | AE activity [4]: 85%

Nc1nc2c(s1)CCCCC2
AE activity [1]: inactive

Nc1nc2c(s1)-c1ccccc1C2
AE activity [1]: inactive

Nc1nc2c(s1)CCc1cc(OC3C=CC=C3)ccc1-2
AE activity [7]: inactive

COc1cc2c(c(OC)c1OC)Cc1sc(N)nc1-2
EC50 [6]: 17 µM | AE activity [5]: 60%

Nc1nc2c(s1)CCc1cc(OC(=O)c3ccccc3)ccc1-2
AE activity [5]: 54%

Nc1nc2c(s1)CCCC2
AE activity [4]: 19%

Nc1nc2c(s1)Cc1ccccc1-2
EC50 [6]: 38 µM | AE activity [4]: 91%

Nc1nc2c(s1)COc1ccccc1-2
AE activity [4]: 62%

CC(=O)Oc1cccc2c1Cc1sc(N)nc1-2
AE activity [2]: 22% | AE activity [3]: 19% | AE activity [5]: 74%

CCCCCOc1ccc2c(c1)CCc1sc(N)nc1-2
AE activity [5]: 41%

Nc1nc2c(s1)CCCc1ccccc1-2
AE activity [1]: inactive
